Laboratory results: ChEMBL document CHEMBL1133564, “A novel series of 4-piperidinopyridine and 4-piperidinopyrimidine inhibitors of 2,3-oxidosqualene cyclase-lanosterol synthase” (J Med Chem, 2000)
Values belong to the molecule of their own block, whether it stands above or below them.

Tests used:
[1] = Inhibition of cholesterol biosynthesis in rat following 2 mg/kg p.o. administration.; assay type: functional; conditions: route oral
Procedure, shortened: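 Female rats (130 ± 20 g) kept on reversed lighting, dosed orally at 2 mg/kg in DMSO/HPMC (n = 2). Tritiated mevalonate (2.5 µCi) given 1 h later; killed after a further 1 h. Liver saponified in KOH/EtOH 80 °C 2 h, isohexane-extracted, analysed by HPLC. Percent inhibition of cholesterol biosynthesis versus controls, with sterol precursor profile for step selectivity.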

[2] = molecular target: T1, Lanosterol synthase (Rattus norvegicus) (UniProt P48450); experiment: In vitro percent inhibitory activity of the compound against rat microsomal OSC enzyme at 1 uM concentration
T1 sequence (whole entry): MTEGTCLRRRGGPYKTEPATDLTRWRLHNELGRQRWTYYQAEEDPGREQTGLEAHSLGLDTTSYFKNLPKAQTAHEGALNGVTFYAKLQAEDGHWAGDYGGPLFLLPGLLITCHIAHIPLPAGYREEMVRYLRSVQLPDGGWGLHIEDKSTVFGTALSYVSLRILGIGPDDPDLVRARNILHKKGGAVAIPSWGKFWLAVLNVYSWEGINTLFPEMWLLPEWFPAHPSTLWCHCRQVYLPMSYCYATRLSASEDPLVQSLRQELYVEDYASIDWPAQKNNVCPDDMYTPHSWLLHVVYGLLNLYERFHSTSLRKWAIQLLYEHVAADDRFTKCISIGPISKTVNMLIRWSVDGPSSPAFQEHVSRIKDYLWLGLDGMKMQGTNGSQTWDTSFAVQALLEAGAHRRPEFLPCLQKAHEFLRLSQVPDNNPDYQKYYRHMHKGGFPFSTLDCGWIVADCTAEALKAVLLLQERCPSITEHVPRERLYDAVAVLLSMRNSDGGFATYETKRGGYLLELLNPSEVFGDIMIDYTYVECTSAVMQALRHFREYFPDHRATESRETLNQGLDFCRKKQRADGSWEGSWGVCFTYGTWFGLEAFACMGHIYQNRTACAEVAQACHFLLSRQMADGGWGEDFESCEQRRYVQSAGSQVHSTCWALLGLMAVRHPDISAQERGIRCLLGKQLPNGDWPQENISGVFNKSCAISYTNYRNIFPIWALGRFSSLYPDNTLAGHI
Procedure, shortened: (§1)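 Rat liver microsomal OSC in phosphate-buffered Tween, pH 7.4, with test compound at 1 µM. Preincubation 10 min at 37 °C, then oxidosqualene added for 1 h. Stopped with ethanolic KOH at 80 °C for 2 h, hexane-extracted. Percent inhibition, n = 2.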

Lanosterol synthase [3] = molecular target: T2, Lanosterol synthase (Rattus norvegicus, UniProt P48450); experiment: (§2) In vitro inhibitory activity of the compound against rat microsomal 2,3-Oxidosqualene lanosterol cyclase (OSC)
T2 sequence (P48450 whole entry): T1 sequence (whole entry)
Procedure, shortened: (§3)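 Rat liver microsomes (15-20 mg/mL protein stock) diluted in 50 mM phosphate buffer pH 7.4 with Tween. Test compound at serial 10-fold dilutions (10^-5 M, 10^-6 M, etc.) preincubated with microsomes 10 min at 37 °C. Oxidosqualene substrate added, then 1 h incubation. Stopped with ethanolic KOH, saponified 80 °C 2 h, hexane-extracted. IC50 by curve fitting with tight-binding model. Human OSC run the same way.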

Lanosterol synthase [4] = molecular target: T3, Lanosterol synthase (Homo sapiens, UniProt P48449); experiment: Compound was tested for its inhibition against human OSC enzyme; procedure, shortened: as §3
T3 sequence (P48449 whole entry): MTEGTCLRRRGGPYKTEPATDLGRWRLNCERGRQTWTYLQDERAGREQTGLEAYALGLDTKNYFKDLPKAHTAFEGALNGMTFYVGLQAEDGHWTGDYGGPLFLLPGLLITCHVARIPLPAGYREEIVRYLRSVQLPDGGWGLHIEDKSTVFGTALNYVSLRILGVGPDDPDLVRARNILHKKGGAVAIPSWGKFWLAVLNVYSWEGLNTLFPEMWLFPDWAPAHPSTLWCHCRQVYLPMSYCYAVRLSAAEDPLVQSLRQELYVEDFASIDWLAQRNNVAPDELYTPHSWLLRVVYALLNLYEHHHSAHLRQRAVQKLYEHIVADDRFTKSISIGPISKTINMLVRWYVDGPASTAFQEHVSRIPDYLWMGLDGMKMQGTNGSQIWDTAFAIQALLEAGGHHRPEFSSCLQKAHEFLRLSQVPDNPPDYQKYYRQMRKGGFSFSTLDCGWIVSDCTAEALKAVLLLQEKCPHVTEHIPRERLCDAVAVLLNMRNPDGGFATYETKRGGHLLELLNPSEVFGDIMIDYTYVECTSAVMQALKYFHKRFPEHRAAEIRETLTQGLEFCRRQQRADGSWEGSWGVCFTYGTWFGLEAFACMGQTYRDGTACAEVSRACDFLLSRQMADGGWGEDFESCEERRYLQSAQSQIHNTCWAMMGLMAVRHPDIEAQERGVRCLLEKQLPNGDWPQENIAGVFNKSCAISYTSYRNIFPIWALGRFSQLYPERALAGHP

[5] = molecular target: T1, Lanosterol synthase (Rattus norvegicus); experiment: Compound was tested for percent inhibition of OSC at 1 uM concentration in rat; procedure, shortened: as §1
[6] = Effective dose (80%) required to inhibit cholesterol biosynthesis in rat after oral administration; assay type: functional
Procedure, shortened: (§4)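 Female rats (130 ± 20 g) on reversed lighting, given test compound orally across a dose range in DMSO/HPMC (n = 2). Tritiated mevalonate (2.5 µCi) 1 h post-dose; killed 1 h later. Liver saponified, isohexane-extracted, HPLC radio-profile of sterols. ED50 or ED80 for inhibition of cholesterol biosynthesis derived from dose-response.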

[7] = Compound was tested for its acid dissociation constant; assay type: ADME
[8] = Effective dose (50%) required to inhibit cholesterol biosynthesis in rat after oral administration; assay type: functional; procedure, shortened: as §4
Lanosterol synthase [9] = molecular target: T2, Lanosterol synthase; experiment: Compound was tested for its inhibition against rat OSC enzyme; procedure, shortened: as §3
[10] = molecular target: T1, Lanosterol synthase (Rattus norvegicus); experiment: In vitro percent inhibitory activity against rat microsomal OSC enzyme at 1 uM concentration; procedure, shortened: as §1
[11] = molecular target: T1, Lanosterol synthase (Rattus norvegicus); experiment: as §2; conditions: concentration not given here; procedure, shortened: as §3
[12] = Effective dose (50%) required to inhibit cholesterol biosynthesis in rat after administration of a shallow oral dose; assay type: functional; procedure, shortened: as §4
[13] = Effective dose (80%) required to inhibit cholesterol biosynthesis in rat after administration of a shallow oral dose; assay type: functional; procedure, shortened: as §4
Lanosterol synthase [14] = molecular target: T2, Lanosterol synthase; experiment: In vitro inhibitory activity of the compound against rat microsomal 2,3-Oxidosqualene cyclase-Lanosterol synthase (OSC); procedure, shortened: as §3

SMILES: Cc1nsc(N2CCC(C(=O)N3CCN(S(=O)(=O)c4ccc(Br)cc4)CC3)CC2)n1
inhibition in vivo at 2 mg/kg [1]: 9%
inhibition [2]: 3%

SMILES: Cc1ccc(S(=O)(=O)N2CCN(C(=O)C3CCN(c4ccncc4)CC3)CC2)cc1
inhibition in vivo at 2 mg/kg [1]: 66%

SMILES: N#Cc1ccc(S(=O)(=O)N2CCN(C(=O)C3CCN(c4ccncc4)CC3)CC2)cc1
inhibition in vivo at 2 mg/kg [1]: 12%

SMILES: O=C(C1CCN(c2ccncc2)CC1)N1CCN(S(=O)(=O)c2cccc(F)c2)CC1
inhibition in vivo at 2 mg/kg [1]: 52%

SMILES: O=C(C1CCN(c2ccnnc2)CC1)N1CCN(S(=O)(=O)c2ccc(Br)cc2)CC1
inhibition in vivo at 2 mg/kg [1]: 54%

SMILES: O=C(C1CCN(c2ccncc2)CC1)N1CCN(S(=O)(=O)c2ccc(F)cc2F)CC1
inhibition in vivo at 2 mg/kg [1]: 10%

SMILES: O=C(C1CCN(c2ccncc2)CC1)N1CCN(S(=O)(=O)c2cccc(C(F)(F)F)c2)CC1
inhibition in vivo at 2 mg/kg [1]: 7%

SMILES: O=C(C1CCN(c2ccncc2)CC1)N1CCN(S(=O)(=O)c2ccc(F)cc2)CC1
inhibition in vivo at 2 mg/kg [1]: 46%

SMILES: O=C(c1ccc(C(F)(F)F)cc1)N1CCC(=Cc2ccc(C3=NCCO3)cc2)CC1
IC50 (Lanosterol synthase [3]): 90 nM
inhibition in vivo at 2 mg/kg [1]: 93%
ED80 [6]: 1 mg/kg
pKa [7]: 4.7
ED50 [8]: 0.4 mg/kg

SMILES: COc1ccc(S(=O)(=O)N2CCN(C(=O)C3CCN(c4ccncc4)CC3)CC2)cc1
inhibition in vivo at 2 mg/kg [1]: 38%

SMILES: O=C(C1CCN(c2ccncc2)CC1)N1CCN(S(=O)(=O)c2cccc(Br)c2)CC1
inhibition in vivo at 2 mg/kg [1]: 43%

SMILES: O=C(c1ccc(Cl)cc1)c1ccc(OC2CN3CCC2CC3)cc1 (centres undefined)
pKa [7]: 9.1
ED50 [8]: 2 mg/kg

SMILES: CCC(C)(C)C(=O)O[C@H]1C[C@@H](C)C=C2C=C[C@H](C)[C@H](CC[C@@H]3C[C@@H](O)CC(=O)O3)[C@H]21 [SIMVASTATIN]
ED80 [6]: 1.2 mg/kg

Further lines, with some results ahead:

IC50 (Lanosterol synthase [3]): 228 nM
IC50 (Lanosterol synthase [4]): 161 nM
inhibition [5]: 100%
pKa [7]: 9.2
SMILES: O=C(C1CCN(c2ccncc2)CC1)N1CCN(S(=O)(=O)c2ccc(Br)cc2)CC1
inhibition in vivo at 2 mg/kg [1]: 69%
ED80 [6]: > 2 mg/kg
ED50 [8]: 2 mg/kg

IC50 (Lanosterol synthase [4]): 37 nM
pKa [7]: 6.1
inhibition [2]: 100%
IC50 (Lanosterol synthase [9]): 116 nM
SMILES: O=C(C1CCN(c2ccncn2)CC1)N1CCN(S(=O)(=O)c2ccc(Br)cc2)CC1
inhibition in vivo at 2 mg/kg [1]: 81%
ED80 [6]: 1.4 mg/kg
ED50 [8]: 0.5 mg/kg

IC50 (Lanosterol synthase [3]): 326 nM
IC50 (Lanosterol synthase [4]): 143 nM
SMILES: O=C(C1CCN(c2ccncc2)CC1)N1CCN(S(=O)(=O)c2ccccc2)CC1
inhibition in vivo at 2 mg/kg [1]: 53%

inhibition [10]: 8%
SMILES: O=C(C1CCN(c2ncccn2)CC1)N1CCN(S(=O)(=O)c2ccc(Br)cc2)CC1
inhibition in vivo at 2 mg/kg [1]: 23%

inhibition [2]: 100%
SMILES: O=C(C1CCN(C2=NCCS2)CC1)N1CCN(S(=O)(=O)c2ccc(Br)cc2)CC1
inhibition in vivo at 2 mg/kg [1]: 81%

inhibition [11]: 96%
SMILES: O=C(c1ccc(Br)cc1)N1CCN(C(=O)C2CCN(c3ccncc3)CC2)CC1
inhibition in vivo at 2 mg/kg [1]: 28%

inhibition [11]: 100%
SMILES: O=C(C1CCN(c2ccncc2)CC1)N1CCN(Cc2ccc(Br)cc2)CC1
inhibition in vivo at 2 mg/kg [1]: 48%
ED50 [8]: 1.8 mg/kg

pKa [7]: 9.2
IC50 (Lanosterol synthase [14]): 82 nM
SMILES: O=C(C1CCN(c2ccncc2)CC1)N1CCN(S(=O)(=O)c2ccc(I)cc2)CC1
ED50 [12]: 2 mg/kg
inhibition in vivo at 2 mg/kg [1]: 52%
ED80 [13]: < 20 mg/kg

IC50 (Lanosterol synthase [4]): 112 nM
pKa [7]: 7.2
inhibition [2]: 76%
IC50 (Lanosterol synthase [9]): 398 nM
SMILES: Cc1nccc(N2CCC(C(=O)N3CCN(S(=O)(=O)c4ccc(Br)cc4)CC3)CC2)n1
inhibition in vivo at 2 mg/kg [1]: 83%
ED80 [6]: 1.2 mg/kg
ED50 [8]: 0.3 mg/kg

inhibition [11]: 87%
SMILES: O=C(C1CCN(C2=NCCO2)CC1)N1CCN(S(=O)(=O)c2ccc(Br)cc2)CC1
inhibition in vivo at 2 mg/kg [1]: 82%
